M4 antag: human M4 muscarinic receptor antagonists, primary screen, CHO cells, Fluo-8 calcium fluorescence. Muscarinic acetylcholine receptor M4 (Homo sapiens), P08173. CHO-hM4 cells, ACh EC80. inhibition, % at 3 µM. actives 0.73% (n = 360,000);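 active means inhibition above its plate's cutoff, the mean inhibition of sample wells plus 3 SD, cut at about 27% in these data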
M5 antag: human M5 muscarinic receptor antagonists, primary screen, CHO cells, Fluo-8 calcium fluorescence; CHO-hM5 cells, ACh EC80; actives 0.59% (n = 360,000); AID 624040, 2012; Muscarinic acetylcholine receptor M5 (Homo sapiens), P08912; inhibition, % at 3 µM;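 active means inhibition above a per-plate cutoff, the mean of that plate's test compounds plus 3 SD, cut at about 27% in these data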
Target sequence (P08912 whole entry, looked up): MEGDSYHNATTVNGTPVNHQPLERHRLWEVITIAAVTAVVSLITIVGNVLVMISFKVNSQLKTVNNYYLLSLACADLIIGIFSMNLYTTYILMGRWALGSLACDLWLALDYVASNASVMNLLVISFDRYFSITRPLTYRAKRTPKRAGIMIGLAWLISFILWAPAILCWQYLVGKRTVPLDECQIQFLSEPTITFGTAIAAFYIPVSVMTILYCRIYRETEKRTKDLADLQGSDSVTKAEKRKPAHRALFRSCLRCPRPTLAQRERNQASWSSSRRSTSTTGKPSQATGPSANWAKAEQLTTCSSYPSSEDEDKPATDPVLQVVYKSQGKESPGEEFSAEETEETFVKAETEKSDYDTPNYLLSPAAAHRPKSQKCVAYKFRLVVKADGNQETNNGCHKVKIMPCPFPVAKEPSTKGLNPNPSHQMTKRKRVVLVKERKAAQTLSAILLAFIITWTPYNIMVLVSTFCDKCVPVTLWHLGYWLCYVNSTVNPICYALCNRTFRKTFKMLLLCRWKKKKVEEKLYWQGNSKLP
M5 ag: human M5 muscarinic receptor agonists, primary screen, CHO-K1 cells, Fluo-8 calcium fluorescence; Muscarinic acetylcholine receptor M5 (Homo sapiens), P08912; CHO-K1 hM5 cells; 0% DMSO wells, 100% maximal acetylcholine response; activation, % at 3 µM; actives 0.19% (n = 360,000); AID 624037, 2012;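 active means activation above the run's mean over test compounds plus 3 SD, cut at about 23% in these data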;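 further: signal is peak over basal fluorescence ratio across the kinetic read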
M5 PAM: human M5 muscarinic receptor positive allosteric modulators, primary screen, CHO-K1 cells, Fluo-8 calcium fluorescence | Muscarinic acetylcholine receptor M5 (Homo sapiens), P08912 | CHO-K1 hM5, ACh EC20 PAM; 0% = ACh EC20, 100% = ACh EC100 | activation, % at 3 µM | actives 0.3% (n = 360,000);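 active means activation above the run cutoff, the mean activation of all test compounds plus 3 SD, cut at about 18% in these data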
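System: CHO-K1 cell line with stable human muscarinic M5 receptor expression | Also added: EC20 acetylcholine as agonist stimulus | Compound: One concentration, 3 µM final (nominal) | Timing: Fluo-8 loading 80 min at 37 °C plus 30 min room temperature | Measured by: Fluo-8 calcium dye fluorescence, kinetic read | Read-out basis: % activation, ACh-normalized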
CHRM4 PAM: human M4 muscarinic receptor positive allosteric modulators, primary screen, CHO-K1 cells, Fluo-8 calcium fluorescence; CHO-K1 hM4/Gqi5, ACh EC20; 0% = ACh EC20, 100% = maximal ACh; AID 624126, 2012; actives 0.4% (n = 360,000); activation, % at 3 µM; Muscarinic acetylcholine receptor M4 (Homo sapiens), P08173;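 active means activation above its plate's cutoff, the mean activation of sample wells plus 3 SD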
CHRM4 agonist: human M4 muscarinic receptor agonists, primary screen, CHO-K1 cells, Fluo-8 calcium fluorescence | Muscarinic acetylcholine receptor M4 (Homo sapiens), P08173 | CHO-K1 hM4/Gqi5; vehicle 0%, full acetylcholine response 100% | activation, % at 3 µM | actives 0.14% (n = 360,000) | AID 624127, 2012;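 active means activation above the run mean over all test wells plus 3 SD, cut at about 32% in these data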;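 further: peak over basal fluorescence ratio per well then scaled between controls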
A number is an active result; 0 = inactive. A selection: hits, their analogues and other compounds. The true share with any hit is near 1.9%.

SMILES | M4 antag | M5 antag | M5 ag | M5 PAM | CHRM4 PAM | CHRM4 agonist
Cc1nnc(SCCn2c(N3CCCC(C)C3)nc3c2c(=O)[nH]c(=O)n3C)s1 (stereo not drawn) | 0 | 0 | 0 | 19 | 0 | 0
CC(=O)Nc1ccccc1OCCCN1CCC(C(O)(c2ccccc2)c2ccccc2)CC1 | 0 | 0 | 0 | 0 | 0 | 0
COC(=O)c1cccc(NC(=O)/C=C/c2ccc3c(c2)OCO3)c1 | 0 | 0 | 0 | 0 | 0 | 0
COc1cc2c(cc1OC)CN(C(=O)CNS(=O)(=O)c1ccc(C)c(C)c1)CC2 | 0 | 0 | 0 | 23 | 30 | 0
COc1ccccc1NS(=O)(=O)c1cccc(NC(=O)Nc2ccccc2)c1 | 61 | 59 | 0 | 0 | 0 | 35
CN(C)c1cccc(C(=O)OCC(=O)NC2CCCC2)c1 | 0 | 0 | 0 | 0 | 0 | 0
O=C(CSc1nnc(-c2ccncc2)n1-c1ccccc1)NCC1CCCO1 (stereo not drawn) | 0 | 0 | 0 | 0 | 0 | 0
COCC(C)NC(=O)c1ccc(CN2CCc3ccccc3C2)cc1 (stereo not drawn) | 28 | 0 | 0 | 0 | 0 | 0
CCN(CC)S(=O)(=O)c1ccc(C)c(NC(=O)CNc2cccc(S(=O)(=O)N3CCCC3)c2)c1 | 0 | 0 | 0 | 0 | 0 | 0
COc1ccc(N2C(=O)CS(=O)C(c3ccccc3)C2=O)cc1 (stereo not drawn) | 0 | 0 | 0 | 0 | 0 | 0
CC(=O)N1CCN(C(=O)COc2ccc(N(C)S(=O)(=O)c3cccs3)cc2)CC1 | 0 | 0 | 0 | 20 | 0 | 0
Cc1nnc(SCC(=O)N(C2CCCCC2)C2CCS(=O)(=O)C2)n1C (stereo not drawn) | 0 | 0 | 0 | 0 | 0 | 0
CC[C@@H](C)[C@H](NC(=O)OC(C)(C)C)c1nnc(S(=O)(=O)Cc2cc(C)ccc2C)o1 | 48 | 0 | 0 | 0 | 0 | 0
COc1ccc(C(=O)O/N=C2\CCS(=O)(=O)c3sccc32)cc1 | 0 | 36 | 0 | 0 | 0 | 0
CCCCc1nnc(NC(=O)c2oc3ccc(OC)cc3c2C)s1 | 0 | 0 | 0 | 19 | 0 | 0
Cc1nc(Cl)c(S(N)(=O)=O)c(C)c1Cl | 0 | 0 | 0 | 0 | 0 | 0
Cc1ccc2c(c1)C1CN(C)CCC1N2C(=O)c1ccccc1NS(=O)(=O)c1cccc(C(F)(F)F)c1 (stereo not drawn) | 0 | 0 | 0 | 0 | 0 | 0
O=C(N/N=C\c1c(O)ccc2ccccc12)c1cncc(Br)c1 | 0 | 0 | 67 | 0 | 0 | 38
Cc1ccc(Cl)cc1N1CCN(Cc2cc(=O)n3ccsc3n2)CC1 | 0 | 0 | 0 | 19 | 0 | 0
COc1ccc(CNC(=O)C2CCN(S(=O)(=O)N3CC(C)CC(C)C3)CC2)cc1 (stereo not drawn) | 0 | 0 | 0 | 0 | 0 | 0
Cc1ccc(S(=O)(=O)N2CCN(C(=O)Cn3nc(C)c([N+](=O)[O-])c3C)CC2)c(C)c1 | 0 | 0 | 0 | 0 | 0 | 0
CC1(c2ccc(OC(F)F)cc2)NC(=O)N(CC(=O)Nc2cccc(F)c2)C1=O (stereo not drawn) | 26.5 | 0 | 45.4 | 0 | 0 | 97.8
Cc1ccc2c(c1)C(=O)C(=O)N2Cc1ccc(C(F)(F)F)cc1 | 0 | 0 | 44 | 0 | 0 | 32
CCC(=O)Nc1cccc(-c2ccc(N3CCC(C)CC3)nn2)c1 | 0 | 0 | 0 | 20 | 0 | 0
O=c1cc(-c2ccccc2)oc2cc(O)ccc12 | 0 | 0 | 0 | 0 | 0 | 0
SMILES | M4 antag | M5 antag | M5 ag | M5 PAM | CHRM4 PAM | CHRM4 agonist
COc1cc(S(=O)(=O)N(Cc2cccc(OC)c2OC)CC2CCCO2)ccc1-n1cnnn1 (stereo not drawn) | 0 | 0 | 0 | 0 | 0 | 0
COc1cc(/C=C/C(=O)O)ccc1O | 0 | 0 | 0 | 0 | 0 | 0
CCN(CC)CC(=O)N1CCCC(N2CCN(c3cccc(C(F)(F)F)c3)CC2)C1 (stereo not drawn) | 0 | 0 | 0 | 0 | 0 | 0
COc1ccc(CCC(=O)N(c2nnc(-c3cccnc3)s2)C(C)C)cc1 | 0 | 0 | 0 | 0 | 0 | 0
O=C(Nc1ccc(S(=O)(=O)N2CCOCC2)cc1)c1cc(-c2cc(Cl)ccc2O)n[nH]1 | 0 | 29 | 0 | 0 | 0 | 0
FC(F)(F)c1ccccc1Cc1c(C2CCCCC2)nc2ccc(Cl)cn12 | 0 | 0 | 0 | 0 | 0 | 0
CCn1c2ccccc2c2cc(N=C3SC(CC(=O)Nc4ccccc4OC)C(=O)N3C)ccc21 (stereo not drawn) | 0 | 0 | 0 | 0 | 0 | 0
Nc1nonc1N/N=C\c1ccccc1 | 27 | 0 | 0 | 0 | 0 | 0
CNc1c(NS(=O)(=O)c2ccc(C(C)(C)C)cc2)c(=O)oc2ccccc12 | 0 | 0 | 0 | 0 | 0 | 0
O=c1c2ccccc2oc2nc(-c3ccco3)n(Cc3ccccc3)c(=O)c12 | 0 | 0 | 0 | 37 | 0 | 0
CC(C)CNC(=O)COC(=O)C1c2ccccc2Oc2ccccc21 | 0 | 0 | 0 | 0 | 0 | 0
O=C1C=C(c2c(O)ccc3ccccc23)c2ccccc2C1=O | 47 | 0 | 0 | 0 | 0 | 0
O=C(O)C(c1ccccc1)N1C(=O)c2cccc3cccc(c23)C1=O (stereo not drawn) | 0 | 0 | 0 | 0 | 0 | 0
O=C(c1ccc(CSc2ccccc2)cc1)N1CCN(c2ccccc2)CC1 | 0 | 0 | 0 | 0 | 0 | 0
Cc1nn(CC(=O)NCCN2CCCCC2C)c(=O)c2cc(-c3ccccc3)nn12 (stereo not drawn) | 0 | 0 | 0 | 31.6 | 0 | 0
O=C1Nc2ccc(Br)cc2C1=Nc1cccnc1 | 0 | 0 | 0 | 0 | 0 | 0
CC(CCc1ccc(O)cc1)N1CCC(Oc2ccc(C(=O)N3CCCC3)cc2)CC1 (stereo not drawn) | 0 | 0 | 0 | 0 | 0 | 0
O=C(Nc1ccc([N+](=O)[O-])cc1)Nc1ccc(Cl)cc1F | 0 | 41 | 0 | 0 | 0 | 0
CN(C)c1ccc(CNC(=O)CN(C)S(=O)(=O)c2ccc3c(c2)c(=O)n(C)c(=O)n3C)cc1 | 0 | 0 | 0 | 0 | 17 | 0
O=C(CN1C(=O)CSC1=O)c1ccccc1 | 0 | 0 | 0 | 45 | 0 | 0
Cc1c([C@@H]2C[C@H]3CN(Cc4cccc(Cl)c4)C(=O)[C@]34CCCN24)cnn1C | 0 | 0 | 0 | 0 | 0 | 0

Assay outcomes (PubChem)
